Series [1] is described as follows: Cytotoxicity against MDCK cells after 48 hrs by CellTiter 96 AQueous Non-Radioactive cell proliferation assay. The format is cell-based, Canis lupus familiaris. The conditions noted are these: dog. In short, it runs like this:
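MDCK cells (1 × 10^5 cells/mL) exposed to inhibitor without virus, same steps as the antiviral assay: 48 h at 37 °C, 5% CO2, viability by MTS-type reagent, absorbance at 490 nm. CC50 is the 50% cytotoxic concentration. Highest concentration tested was 100 μM.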

A short description of series [2]: Prodrug conversion in rabbit serum assessed as formation of (3R,4R)-[3-((S)-1-Acetamido-2-ethylbutyl)-4-guanidinocyclopent-1-en-1-yl]phosphonic acid at 1 mM at 37 degC after 24 to 96 hrs by HPLC/ESI-HRMS analysis. The format is ADME, Oryctolagus cuniculus. The settings on record: 1000 µM.

Each structure is given as a SMILES string.

As for `CCCCCCOP(=O)(O)[C@@H]1C[C@@H]([C@@H](NC(C)=O)C(CC)CC)[C@H](NC(=N)N)C1`, the CC50 (commonly the concentration that lowers cell viability or growth by half) at 48 h in series [1] is over 100 µM. On the same count and under the same terms, the same measure for `CC(=O)N[C@H]1[C@H]([C@H](O)[C@H](O)CO)OC(C(=O)O)=C[C@@H]1NC(=N)N` [ZANAMIVIR]: over 100 µM; for `CCCCCCOP(=O)(O)[C@H]1C[C@@H](NC(=N)N)[C@H]([C@@H](NC(C)=O)C(CC)CC)[C@@H]1O`: over 100 µM; for `CCOP(=O)(O)[C@H]1C[C@@H](NC(=N)N)[C@H]([C@@H](NC(C)=O)C(CC)CC)[C@@H]1O`: over 100 µM.

As to `CCOP(=O)(O)C1=C[C@@H]([C@@H](NC(C)=O)C(CC)CC)[C@H](NC(=N)N)C1`, the CC50 at 48 h in series [1] is over 100 µM. Besides, the Drug metabolism entry in series [2] is “metabolite_notdetected”. Take `CCC(CC)O[C@@H]1C=C(C(=O)O)C[C@H](N)[C@H]1NC(C)=O` [OSELTAMIVIR CARBOXYLATE]: the half-maximal cytotoxic concentration (CC50) at 48 h in series [1] is over 100 µM. The same measure, in the same setting: the same measure for `CCOP(=O)(O)[C@@H]1C[C@@H]([C@@H](NC(C)=O)C(CC)CC)[C@H](NC(=N)N)C1`: over 100 µM. For the molecule `CCC(CC)[C@H](NC(C)=O)[C@@H]1[C@H](O)[C@@H](C(=O)O)C[C@H]1NC(=N)N` [PERAMIVIR ANHYDROUS], the CC50 at 48 h in series [1] was over 100 µM. On to `CCC(CC)[C@H](NC(C)=O)[C@@H]1C[C@@H](P(=O)(O)O)C[C@H]1NC(=N)N`, for which the half-maximal cytotoxic concentration (CC50) at 48 h in series [1] was over 100 µM. Still for that read-out and setting: the figure for `CCC(CC)[C@H](NC(C)=O)[C@@H]1[C@H](O)[C@@H](P(=O)(O)O)C[C@H]1NC(=N)N` is over 100 µM; for `CCC(CC)[C@H](NC(C)=O)[C@@H]1C=C(P(=O)(O)O)C[C@H]1NC(=N)N` it is over 100 µM. On the same count and under the same terms, the same measure for `CCCCCCOP(=O)(O)C1=C[C@@H]([C@@H](NC(C)=O)C(CC)CC)[C@H](NC(=N)N)C1`: over 100 µM.

The values above are taken from ChEMBL document CHEMBL3817747 (J Med Chem, 2016).
